One test deals with NCI-H178. The test can be described thus: Cytotoxicity against human […] cells. It is filed as functional, cell-based.
Another test deals with KB. The test can be described thus: Cytotoxicity against human KB cells. The format is functional, cell-based.
The next test concerns BC1. The test can be described thus: Cytotoxicity against human BC1 cells. It is filed as functional, cell-based.
The next test has as its system Candida albicans. Nature of the test: Antifungal activity against Candida albicans by XTT formazan assay. The format is functional, organism-based. An outline of the steps:
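Clinical isolate of Candida albicans tested by a modified soluble formazan (XTT) method. Viable cells read as XTT formazan absorbance at 450 nm. IC50 taken in μg/mL.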
On the technique in general: Formazan colour is commonly taken as a measure of viable cells.

In brackets after ≈: the same amount, converted by molar mass. Activity calls are given as the source filed them. No cut-off for these calls is given here.

Turning to `CC(=O)C1=C2C=C3C=C(/C=C/C(C)=C/[C@@H](C)CCO)OC=C3[C@@H](O)[C@]2(C)OC1=O` [ROTIORINOL C], the result in the test with NCI-H178, with KB and with BC1 was inactive. In addition, the IC50 (in general, the concentration that inhibits the measured activity by half) with Candida albicans was determined as 16.7 mg/L (≈ 41.9 µM).
For the compound `CC[C@H](C)/C=C(C)/C=C/C1=CC2=C(Cl)C(=O)[C@@]3(C)OC(=O)C(C(C)=O)=C3C2=CO1` [RUBROROTIORIN], the outcome in the test on NCI-H178, in the test with KB and in the test on BC1 was inactive. This compound came in with an IC50 with Candida albicans of 0.6 mg/L (≈ 1.45 µM).
For `CC[C@H](C)/C=C(C)/C=C/C1=CC2=CC3=C(C(C)=O)C(=O)O[C@@]3(C)C(=O)C2=CO1`, the outcome in the test with NCI-H178, in the test on KB and in the test on BC1 was inactive. In the test on Candida albicans, this compound had an IC50 of 24.3 mg/L (≈ 63.9 µM).
Take `CC[C@H](C)/C=C(C)/C=C/C1=CC2=CC3=C(C(C)=O)C(=O)O[C@@]3(C)[C@H](O)C2=CO1` [ROTIORINOL A]: the result with NCI-H178, in the test with KB and with BC1 was inactive. Moreover, 10.5 mg/L (≈ 27.5 µM) corresponded to half-maximal inhibition in the test with Candida albicans (IC50).

These data come from ChEMBL document CHEMBL1157962, “Antifungal azaphilones from the fungus Chaetomium cupreum CC3003” (J Nat Prod, 2006).
